Experimental data published in ChEMBL document CHEMBL1255245, “Relative replication capacity and selective advantage profiles of protease inhibitor-resistant hepatitis C virus (HCV) NS3 protease mutants in the HCV genotype 1b replicon system” (Antimicrob Agents Chemother, 2008).

How the values were obtained:
Hepatitis C virus [1] = assay: Selectivity ratio of EC50 for Hepatitis C virus genotype 1b N expressing NS3 A156V mutant infected in human HuH7 cells to EC50 for Hepatitis C virus genotype 1b N expressing wild type NS3 infected in human HuH7 cells; assay type: functional, Hepacivirus hominis, genotype 1b strain N, Huh-7
Outline: (§1)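 Change in resistance: mutant replicon EC50 divided by wild-type 1b N replicon EC50 for the same drug. Both EC50s come from 4-day transient-replication assays in electroporated Huh7 cells with a firefly luciferase read-out, fitted from triplicate-well means. Mean of at least three experiments.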

Hepatitis C virus [2] = assay: Selectivity ratio of EC50 for Hepatitis C virus genotype 1b N expressing NS3 T54A mutant infected in human HuH7 cells to EC50 for Hepatitis C virus genotype 1b N expressing wild type NS3 infected in human HuH7 cells; assay type: functional, Hepacivirus hominis, genotype 1b strain N, Huh-7; outline: as §1
Hepatitis C virus [3] = assay: Selectivity ratio of EC50 for Hepatitis C virus genotype 1b N expressing NS3 R155K mutant infected in human HuH7 cells to EC50 for Hepatitis C virus genotype 1b N expressing wild type NS3 infected in human HuH7 cells; assay type: functional, Hepacivirus hominis, genotype 1b strain N, Huh-7; outline: as §1
Hepatitis C virus [4] = assay: Selectivity ratio of EC50 for Hepatitis C virus genotype 1b N expressing NS3 V36M/R155K double mutant infected in human HuH7 cells to EC50 for Hepatitis C virus genotype 1b N expressing wild type NS3 infected in human HuH7 cells; assay type: functional, Hepacivirus hominis, genotype 1b strain N, Huh-7; outline: as §1
Hepatitis C virus [5] = assay: Selectivity ratio of EC50 for Hepatitis C virus genotype 1b N expressing NS3 D168V mutant infected in human HuH7 cells to EC50 for Hepatitis C virus genotype 1b N expressing wild type NS3 infected in human HuH7 cells; assay type: functional, Hepacivirus hominis, genotype 1b strain N, Huh-7; outline: as §1
Hepatitis C virus [6] = assay: Selectivity ratio of EC50 for Hepatitis C virus genotype 1b N expressing NS3 R155Q mutant infected in human HuH7 cells to EC50 for Hepatitis C virus genotype 1b N expressing wild type NS3 infected in human HuH7 cells; assay type: functional, Hepacivirus hominis, genotype 1b strain N, Huh-7; outline: as §1
Hepatitis C virus [7] = assay: Antiviral activity against wild-type Hepatitis C virus genotype 1b N infected in human Huh7 cells; assay type: functional, organism-based, Hepacivirus hominis; conditions: genotype 1b strain N, Huh-7
Outline: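 Transient replication: firefly-luciferase replicon RNA (genotype 1b N strain) transcribed in vitro and electroporated into Huh7 cells, plated in DMEM with 10% FBS. Luciferase read at 4 h to gauge transfection/translation. Drug dilutions added to a second plate set, incubated 4 days at 37°C, then luciferase measured. Triplicate samples per experiment; EC50 fitted from means; at least three experiments.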

Hepatitis C virus [8] = assay: Selectivity ratio of EC50 for Hepatitis C virus genotype 1b N expressing NS3 V36M mutant infected in human HuH7 cells to EC50 for Hepatitis C virus genotype 1b N expressing wild type NS3 infected in human HuH7 cells; assay type: functional, Hepacivirus hominis, genotype 1b strain N, Huh-7; outline: as §1
Hepatitis C virus [9] = assay: Selectivity ratio of EC50 for Hepatitis C virus genotype 1b N expressing NS3 A156S mutant infected in human HuH7 cells to EC50 for Hepatitis C virus genotype 1b N expressing wild type NS3 infected in human HuH7 cells; assay type: functional, Hepacivirus hominis, genotype 1b strain N, Huh-7; outline: as §1
Hepatitis C virus [10] = assay: Selectivity ratio of EC50 for Hepatitis C virus genotype 1b N expressing NS3 A156T mutant infected in human HuH7 cells to EC50 for Hepatitis C virus genotype 1b N expressing wild type NS3 infected in human HuH7 cells; assay type: functional, Hepacivirus hominis, genotype 1b strain N, Huh-7; outline: as §1
Hepatitis C virus [11] = assay: Selectivity ratio of EC50 for Hepatitis C virus genotype 1b N expressing NS3 D168A mutant infected in human HuH7 cells to EC50 for Hepatitis C virus genotype 1b N expressing wild type NS3 infected in human HuH7 cells; assay type: functional, Hepacivirus hominis, genotype 1b strain N, Huh-7; outline: as §1
Hepatitis C virus [12] = assay: Selectivity ratio of EC50 for Hepatitis C virus genotype 1b N expressing NS3 V170A mutant infected in human HuH7 cells to EC50 for Hepatitis C virus genotype 1b N expressing wild type NS3 infected in human HuH7 cells; assay type: functional, Hepacivirus hominis, genotype 1b strain N, Huh-7; outline: as §1
Hepatitis C virus [13] = assay: Selectivity ratio of EC50 for Hepatitis C virus genotype 1b N expressing NS3 R155K mutant infected in human HuH7 cells to EC50 for Hepatitis C virus genotype 1b N expressing wild type NS3 infected in human HuH7 cells at >10 nM; assay type: functional, Hepacivirus hominis, genotype 1b strain N, Huh-7
Hepatitis C virus [14] = assay: Selectivity ratio of EC50 for Hepatitis C virus genotype 1b N expressing NS3 R155K mutant infected in human HuH7 cells to EC50 for Hepatitis C virus genotype 1b N expressing wild type NS3 infected in human HuH7 cells at 10 nM; assay type: functional, Hepacivirus hominis, genotype 1b strain N, Huh-7
Hepatitis C virus [15] = assay: Selectivity ratio of EC50 for Hepatitis C virus genotype 1b N expressing NS3 R155Q mutant infected in human HuH7 cells to EC50 for Hepatitis C virus genotype 1b N expressing wild type NS3 infected in human HuH7 cells at 10 nM; assay type: functional, Hepacivirus hominis, genotype 1b strain N, Huh-7
Hepatitis C virus [16] = assay: Selectivity ratio of EC50 for Hepatitis C virus genotype 1b N expressing NS3 A156T mutant infected in human HuH7 cells to EC50 for Hepatitis C virus genotype 1b N expressing wild type NS3 infected in human HuH7 cells at 10 nM; assay type: functional, Hepacivirus hominis, genotype 1b strain N, Huh-7
Hepatitis C virus [17] = assay: Selectivity ratio of EC50 for Hepatitis C virus genotype 1b N expressing NS3 D168V mutant infected in human HuH7 cells to EC50 for Hepatitis C virus genotype 1b N expressing wild type NS3 infected in human HuH7 cells at 10 nM; assay type: functional, Hepacivirus hominis, genotype 1b strain N, Huh-7
Hepatitis C virus [18] = assay: Selectivity ratio of EC50 for Hepatitis C virus genotype 1b N expressing NS3 R155Q mutant infected in human HuH7 cells to EC50 for Hepatitis C virus genotype 1b N expressing wild type NS3 infected in human HuH7 cells at 100 nM; assay type: functional, Hepacivirus hominis, genotype 1b strain N, Huh-7
Hepatitis C virus [19] = assay: Selectivity ratio of EC50 for Hepatitis C virus genotype 1b N expressing NS3 V170A mutant infected in human HuH7 cells to EC50 for Hepatitis C virus genotype 1b N expressing wild type NS3 infected in human HuH7 cells at 10 nM; assay type: functional, Hepacivirus hominis, genotype 1b strain N, Huh-7
Hepatitis C virus [20] = assay: Selectivity ratio of EC50 for Hepatitis C virus genotype 1b N expressing NS3 A156T mutant infected in human HuH7 cells to EC50 for Hepatitis C virus genotype 1b N expressing wild type NS3 infected in human HuH7 cells at 100 nM; assay type: functional, Hepacivirus hominis, genotype 1b strain N, Huh-7
Hepatitis C virus [21] = assay: Selectivity ratio of EC50 for Hepatitis C virus genotype 1b N expressing NS3 R155K mutant infected in human HuH7 cells to EC50 for Hepatitis C virus genotype 1b N expressing wild type NS3 infected in human HuH7 cells at 100 nM; assay type: functional, Hepacivirus hominis, genotype 1b strain N, Huh-7
Hepatitis C virus [22] = assay: Selectivity ratio of EC50 for Hepatitis C virus genotype 1b N expressing NS3 D168V mutant infected in human HuH7 cells to EC50 for Hepatitis C virus genotype 1b N expressing wild type NS3 infected in human HuH7 cells at 100 nM; assay type: functional, Hepacivirus hominis, genotype 1b strain N, Huh-7
Hepatitis C virus [23] = assay: Selectivity ratio of EC50 for Hepatitis C virus genotype 1b N expressing NS3 V170A mutant infected in human HuH7 cells to EC50 for Hepatitis C virus genotype 1b N expressing wild type NS3 infected in human HuH7 cells at 100 nM; assay type: functional, Hepacivirus hominis, genotype 1b strain N, Huh-7

Row | SMILES | Ratio EC50 (Hepatitis C virus [1]) | Ratio EC50 (Hepatitis C virus [2]) | Ratio EC50 (Hepatitis C virus [3]) | Ratio EC50 (Hepatitis C virus [4]) | Ratio EC50 (Hepatitis C virus [5]) | Ratio EC50 (Hepatitis C virus [6]) | EC50 (Hepatitis C virus [7]) [nM] | Ratio EC50 (Hepatitis C virus [8]) | Ratio EC50 (Hepatitis C virus [9]) | Ratio EC50 (Hepatitis C virus [10]) | Ratio EC50 (Hepatitis C virus [11]) | Ratio EC50 (Hepatitis C virus [12]) | also measured
1 | CCC[C@H](NC(=O)[C@@H]1[C@H]2CCC[C@H]2CN1C(=O)[C@@H](NC(=O)[C@@H](NC(=O)c1cnccn1)C1CCCCC1)C(C)(C)C)C(=O)C(=O)NC1CC1 [TELAPREVIR] | 63.1 | 6.7 | 5.4 | 3.3 | 0.2 | 1.3 | 320 | 0.7 | 19 | 96.3 | 0.1 | – | –
2 | CC(C)(C)OC(=O)N[C@H]1CCCCC/C=C\[C@@H]2C[C@@]2(C(=O)NS(=O)(=O)C2CC2)NC(=O)[C@@H]2C[C@@H](OC(=O)N3Cc4cccc(F)c4C3)CN2C1=O [DANOPREVIR] | 7.1 | 0.9 | 89.3 | 55.7 | 14.9 | 6.1 | 0.3 | 0.7 | 40 | 96 | 14 | 1.2 | Ratio EC50 (Hepatitis C virus [13]): 33
3 | COc1ccc2c(O[C@@H]3C[C@H]4C(=O)N[C@]5(C(=O)O)C[C@H]5/C=C\CCCCC[C@H](NC(=O)OC5CCCC5)C(=O)N4C3)cc(-c3csc(NC(C)C)n3)nc2c1 [CILUPREVIR] | 445 | 0.6 | 147.5 | 139.9 | 193.6 | 29.6 | 1.5 | 0.8 | 28 | 366.6 | 63.3 | 1.5 | Ratio EC50 (Hepatitis C virus [14]): 7; Ratio EC50 (Hepatitis C virus [15]): 7; Ratio EC50 (Hepatitis C virus [16]): 7; Ratio EC50 (Hepatitis C virus [17]): 7; Ratio EC50 (Hepatitis C virus [18]): 660; Ratio EC50 (Hepatitis C virus [19]): 7; Ratio EC50 (Hepatitis C virus [20]): 660; Ratio EC50 (Hepatitis C virus [21]): 660; Ratio EC50 (Hepatitis C virus [22]): 660; Ratio EC50 (Hepatitis C virus [23]): 660
